Assay outcomes as filed in PubChem BioAssay.
Rows were chosen to be rich in hits. Some 2.5% of all compounds tested hit in one or more screens of this group.
Granule exo inh = LAMP-1 surface exposure blockers, TALL-104 cells – cell-based, flow cytometry, MLPCN library, primary screen; TALL-104 LAMP-1 surface exposure; cells stimulated with thapsigargin and PMA; inhibition, % at 10 µM; hit rate 0.66% among 360,000; AID 651702, 2012;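 active means inhibition above about 55%, limit read from the data; inconclusive means no clear call, values can overlap the other calls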
A1 inh = caspase 3/7 activation in MEF A1-2A-BIM cells, primary screen, A1 inhibitor project, cell-based, luminescence, HTS. hit rate 0.066% among 330,000. Caspase-Glo 3/7 luminescence, 3 h; percent of clofoctol response, vehicle zero. caspase activation, % (no concentration beside the values). AID 2462, 2010;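 active means over half of replicate activation scores above 10%, or exactly half above 10 with the replicate mean above 10; inconclusive means replicate mean below 10 yet half the replicates above 10; inactive means over half of replicates below 10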
NTR1 ag = agonists of human NTR1, primary screen, imaging, U2OS cells, beta-arrestin-GFP, high content. AID 493036, 2011. hit rate 0.17% among 330,000. Neurotensin receptor type 1 (Homo sapiens), P30989. NTR1-U2OS beta-arrestin-GFP spot imaging, agonist mode. activation, % at 20 µM;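 active means activation at or above 40% of the spot to cytoplasm intensity ratio, with at least 20 cells analyzed; inconclusive means wells under 20 cells, flagged as cytotoxic or low count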;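 further: 0% = DMSO without peptide and 100% = 100 nM NTR1 peptide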
Target sequence (P30989 whole entry, looked up): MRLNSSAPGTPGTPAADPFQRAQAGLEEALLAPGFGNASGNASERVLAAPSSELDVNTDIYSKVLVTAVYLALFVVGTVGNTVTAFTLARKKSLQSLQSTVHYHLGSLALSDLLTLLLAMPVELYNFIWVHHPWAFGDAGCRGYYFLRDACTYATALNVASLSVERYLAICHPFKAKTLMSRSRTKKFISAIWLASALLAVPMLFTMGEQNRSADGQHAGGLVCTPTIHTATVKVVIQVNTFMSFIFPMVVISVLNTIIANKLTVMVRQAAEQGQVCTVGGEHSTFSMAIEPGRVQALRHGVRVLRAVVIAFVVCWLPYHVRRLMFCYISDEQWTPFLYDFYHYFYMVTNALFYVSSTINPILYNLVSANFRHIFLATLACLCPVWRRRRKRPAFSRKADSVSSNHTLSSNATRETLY
MC4R antagonist = MC4R antagonists of cAMP signaling, primary screen, cell-based, TR-FRET, antagonist arm of biased-ligand search. Melanocortin receptor 4 (Homo sapiens), P32245. MC4R-expressing cells, MTII-stimulated cAMP, LANCE TR-FRET. inhibition, % at 6.5 µM. hit rate 0.48% among 360,000. AID 540295, 2011;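 active means inhibition above its plate's cutoff, the mean of tested wells on that plate plus 3 SD, cut at about 29% in these data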;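 further: 0% = Melanotan II alone and 100% = Melanotan II plus saturating MCL0020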
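Material – human MC4R-expressing U2OS cells · Repeats – no replicates · Detection – TR-FRET with Eu-cAMP and labeled anti-cAMP, 671 nm · Times – compound 30 min, challenge 1 h, detection 1 h · Compound – single nominal compound dose of 6.5 µM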
HGIII-sPLA2 inh = human group III sPLA2 inhibitors, primary screen, biochemical, QFRET, BODIPY PC-A2 liposome substrate; Group 3 secretory phospholipase A2 (Homo sapiens), Q9NZ20; QFRET BODIPY PC-A2 liposome hydrolysis, fluorescence; inhibition, % at 12.2 µM; hit rate 0.56% among 370,000; AID 743126, 2013;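 active means inhibition above mean plus 3 SD of compounds lying within the high and low control bounds, cut at about 19% in these data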;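 further: 0% = median of test compound wells and 100% = no enzyme DMSO wells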
MC4R barr agon = MC4R agonists recruiting beta-arrestin, primary screen, cell-based, luminescence, agonist arm of biased-ligand search; Melanocortin receptor 4 (Homo sapiens), P32245; U2OS MC4R beta-arrestin complementation; percent of melanotan II response, DMSO zero; activation, % at 8.9 µM; hit rate 0.98% among 360,000; AID 540308, 2011;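 active means activation above a per-plate cutoff, the mean activation of sample wells on that plate plus 3 SD, cut at about 8% in these data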
Exocytosis CP01 = inhibitors of lytic granule exocytosis, confirmation, TALL-104 cells, flow cytometry, Cherry Pick01. shares compounds with Granule exo inh. LAMP-1 externalization; stimulated with PMA plus thapsigargin. inhibition, % at 10 µM. hit rate 11% among 1,500. AID 651954, 2012; in the data active means inhibition above about 60%;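 further: 0% = stimulated vehicle wells and 100% = unstimulated wells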
An asterisk follows results filed as active; ? = inconclusive; . = not tested or not shown.

SMILES	Granule exo inh	A1 inh	NTR1 ag	MC4R antagonist	HGIII-sPLA2 inh	MC4R barr agon	Exocytosis CP01
CCOC(CCn1c(SCC(=O)Nc2cc(C)on2)nc2ccccc2c1=O)OCC	-1.6	0.2	1.2	0.1	7.7	1.4	.
CCCCc1c(-c2ccc(OC)cc2)ncn1CCc1ccccc1OC	82.3*	.	.	.	3.4	.	27.2
CCC(C)[C@H](NC(=O)NCc1ccccc1)C(=O)O (stereo partly specified)	99.8*	0.3	-0.8	5.3	-0.6	-1.9	-11.1
CCCOc1ccccc1NC(=O)/C=C/C(N)=O	65.7*	1.0	2.4	6.4	-1.1	-2.3	0.5
CCCCC[C@@H](C)N1C[C@@H](COCc2ccccc2)Oc2cc(N3CC[C@H](N(C)C)C3)ccc2S1(=O)=O	56.5*	.	.	.	-14.8	.	69.4*
C/C=C/c1ccc(OCC(=O)N(C)CC(=O)Nc2ccc(F)cc2)c(OC)c1	-3.8	1.7	0.7	4.5	-18.9	-1.0	.
Cc1ccc2nc(-c3ccc(Cl)cc3)c(Cc3ccsc3)n2c1	.	.	.	.	-0.2	.	.
O=C(Cc1ccc(Br)cc1)Nc1cccc(-c2cn3c(n2)SCC3)c1	3.1	-0.1	8.7	11.9	-14.3	-0.4	.
C[C@H](O)[C@@H]1CN2CCc3c([nH]c4c(-c5ccccc5)cccc34)[C@@H]2C[C@@H]1N(C)C(=O)c1ccco1	.	.	.	.	1.9	.	.
CCCCC[C@H](C)N1C[C@@H](COCc2ccccc2)Oc2cc(N3CC[C@H](N(C)C)C3)ccc2S1(=O)=O	74.6*	.	.	.	-22.2	.	24.4
CC(C)[C@H]1C(=O)Nc2ccccc2N1C(=O)N[C@@H](Cc1ccccc1)C(=O)N[C@@H](Cc1ccccc1)C(=O)O	-2.1	0.9	1.3	6.6	-6.2	-0.6	.
Cc1ccc(NC(=O)c2c(C)noc2C)cc1S(=O)(=O)N1CCOCC1	-2.7	0.9	1.2	4.3	-4.1	-0.2	.
N#CCCCc1cn(-c2ccc(-c3noc4c3C(=O)N(CC(=O)N3CCOCC3)CC4)cc2)nn1	.	.	.	.	5.4	.	.
CN(c1ccc(OCc2ccc([N+](=O)[O-])cc2)cc1)S(=O)(=O)c1ccccc1	61.4*	-0.2	1.1	8.3	-9.1	-0.7	-13.9
CSc1cccc(NC(=O)CCC(=O)O)c1	3.5	0.3	-2.0	-2.9	2.6	1.1	.
COc1ccc(CC(=O)Nc2cccc(C(C)=O)c2)cc1S(=O)(=O)N1CCOCC1	100.4*	2.0	-0.9	2.8	5.7	0.1	-1.7
CCn1c(Nc2ccccc2Cl)nc2ccccc21	0.0	0.2	0.1	-2.0	-1.6	-0.3	.
CCc1ccc(CC2(O)CC(C)N(C)CC2C)cc1 (stereo unspecified)	-0.8	0.1	-0.7	22.5	2.2	1.1	.
CCN(CC)CC(O)Cn1c(C)c(-c2ccccc2)c2cc([N+](=O)[O-])ccc21 (stereo unspecified)	58.5*	-1.1	6.1	16.2	1.2	3.9	10.2
COc1cc(/C=C2/C(=O)CNC2=O)ccc1O	0.1	0.3	0.8	-10.7	18.1	-1.8	.
Cc1cc(C(=O)N(C)CC(=O)Nc2ccccc2C(F)(F)F)c(C)o1	61.7*	0.0	3.0	5.3	-6.1	-2.0	-14.4
COc1cc(/C=C/c2nc3ccccc3c(=O)[nH]2)cc(OC)c1OC	-10.8	-0.4	0.0	4.1	-6.1	-2.5	.
CN(Cc1ccccc1O)CC1CCCN(CCc2ccc(Cl)cc2)C1 (stereo unspecified)	68.6*	0.0	0.7	5.6	-6.2	-1.0	-11.7
CC(=O)N1c2ccc(C)cc2C(c2ccccc2)CC1C (stereo unspecified)	80.1*	0.8	1.8	1.0	9.1	-0.3	-10.4
CCOc1ccc(NC(=O)C2C(c3ccccc3)C2(Cl)Cl)cc1 (stereo unspecified)	80.7*	-0.1	2.9	2.2	-11.6	5.9	-13.8
SMILES	Granule exo inh	A1 inh	NTR1 ag	MC4R antagonist	HGIII-sPLA2 inh	MC4R barr agon	Exocytosis CP01
Cn1c(=O)c(NC2CCCCC2)c2c3c(cccc31)C(=O)c1ccccc1-2	90.0*	.	-1.9	3.4	-66.3	-2.0	101.0*
CC(=O)c1ccc([C@H](O)[C@@H](C(=O)N(C)c2ccccc2)C2CC2)cc1	.	.	.	.	-1.8	.	.
COc1ccc(OC)c(NC(=O)C(=O)NNC(=O)c2cccs2)c1	-3.3	-0.1	-1.7	1.9	0.7	-1.5	.
CCCN1CCN(CCCNC(=O)c2cc3c(s2)-c2c(C)cccc2OC3)CC1	64.7*	-0.3	1.0	9.4	-4.2	1.0	-1.0
Cc1ccc(NCCC(=O)c2cccc([N+](=O)[O-])c2)c(C)c1	22.4	0.7	2.6	19.0	-2.2	1.0	.
C#CCNC(=O)c1ccc(OCc2ccccc2)cc1Cl	-4.3	-0.5	-0.4	11.4	10.1	-1.3	.
CN(C)c1ccc(C(C(=O)NCc2ccccc2)N(Cc2ccco2)C(=O)c2snc(C(N)=O)c2N)cc1 (stereo unspecified)	98.7*	-0.3	.	9.3	16.7	3.0	2.1
N#Cc1nc(COc2ccccc2Cl)oc1NCc1ccc(F)cc1	59.0*	.	7.9	-1.8	-18.8	5.1	-13.7
Cc1ccc(NC(=O)Cn2ncn3c(cc4ccccc43)c2=O)cc1F	106.0*	0.8	2.1	5.8	-5.2	-1.9	-14.6
CCC(=O)N1CCc2cc(S(=O)(=O)N3CCCCC3CC)ccc21 (stereo unspecified)	-7.0	0.1	0.9	-8.8	1.2	0.0	.
CCCCC[C@H](C)N1C[C@H](COCc2ccccc2)Oc2cc(N3CC[C@@H](O)C3)ccc2S1(=O)=O	7.7	.	.	.	-6.1	.	.
COc1cc(OC)c(C(=O)/C=C/c2ccc(OCc3ccccc3)c(OC)c2)c(OC)c1	6.1	0.8	4.0	8.1	-2.8	0.7	.
COCOCCn1cc(CN2CCS(=O)(=O)N(Cc3ccc(-c4ccc(Cl)c(Cl)c4)cc3)C(C(C)C)C2=O)nn1 (stereo unspecified)	57.3*	.	.	-0.4	-52.9	-0.3	33.3
C[C@@H](c1ccccc1)N1C[C@@H](COCc2ccccc2)Oc2cc(N3CC[C@H](N(C)C)C3)ccc2S1(=O)=O	69.9*	.	.	.	-4.8	.	16.5
CN(c1ccccc1)S(=O)(=O)c1cccc(NC(=O)c2ccc3ncsc3c2)c1	67.0*	0.6	27.0	19.7	-14.6	1.8	7.7
O=C1Nc2ccccc2/C1=C\C(=O)c1ccccc1	24.3	0.4	15.6	-4.2	16.4	-1.1	.
